According to ChEMBL document CHEMBL4038309, “Design and Synthesis of Chlorinated and Fluorinated 7-Azaindenoisoquinolines as Potent Cytotoxic Anticancer Agents That Inhibit Topoisomerase I” (J Med Chem, 2017):
Calls of active or inactive are those of the source. The calls are words filed in the database; no cut-off is given here.

Key:
[1] = test system: PBMC; test: Induction of DNA damage in human PBMC assessed as gamma-H2AX foci formation at 0.1 to 1 uM after 2 hrs by confocal microscopy; type: cell-based
[2] = test system: CCRF-CEM; test: Induction of DNA damage in human CCRF-CEM cells assessed as gamma-H2AX foci formation at 0.1 to 1 uM after 2 hrs by confocal microscopy; type: functional, cell-based
[3] = test system: DU-145; test: Antiproliferative activity against human DU145 cells assessed as growth inhibition; type: functional
Summary of the method: (§1)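 NCI-60 screen: single-dose pre-screen at 10 μM, then five concentrations from 0.01 to 100 μM. Values beyond the tested range are recorded as 0.01 or 100 μM.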

[4] = test system: SF-539; test: Antiproliferative activity against human SF539 cells assessed as growth inhibition; type: functional; summary of the method: as §1
[5] = biological target: T1, DNA topoisomerase 1 (Homo sapiens) (UniProt P11387); test: Inhibition of recombinant Top1 (unknown origin) assessed as Top 1 mediated DNA cleavage using 3'-[32P]-labeled 117 bp DNA as substrate at 0.1 to 100 uM after 20 mins by PAGE analysis
T1 sequence (whole entry): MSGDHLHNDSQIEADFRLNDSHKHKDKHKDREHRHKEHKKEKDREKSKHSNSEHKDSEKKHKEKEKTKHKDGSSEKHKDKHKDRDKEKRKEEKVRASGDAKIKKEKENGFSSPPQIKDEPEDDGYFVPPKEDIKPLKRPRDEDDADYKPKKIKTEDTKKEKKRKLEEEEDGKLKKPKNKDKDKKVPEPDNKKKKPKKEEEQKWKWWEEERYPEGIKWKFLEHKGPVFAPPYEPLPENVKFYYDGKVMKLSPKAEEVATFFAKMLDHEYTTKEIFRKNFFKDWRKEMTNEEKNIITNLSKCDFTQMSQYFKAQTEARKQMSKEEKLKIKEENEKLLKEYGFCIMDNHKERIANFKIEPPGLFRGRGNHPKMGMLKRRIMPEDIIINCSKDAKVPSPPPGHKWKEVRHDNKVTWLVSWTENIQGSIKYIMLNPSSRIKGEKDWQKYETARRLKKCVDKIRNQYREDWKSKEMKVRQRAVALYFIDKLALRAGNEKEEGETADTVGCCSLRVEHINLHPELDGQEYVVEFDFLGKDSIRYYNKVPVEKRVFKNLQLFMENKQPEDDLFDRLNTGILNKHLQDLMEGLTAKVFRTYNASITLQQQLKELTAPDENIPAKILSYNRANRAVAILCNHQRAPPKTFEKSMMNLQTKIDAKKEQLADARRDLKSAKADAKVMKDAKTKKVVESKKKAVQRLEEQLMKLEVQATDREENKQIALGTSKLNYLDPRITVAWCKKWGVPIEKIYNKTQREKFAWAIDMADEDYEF
Summary of the method: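 About 2 nM 3'-[32P]-labeled DNA with recombinant Top1 in 10 mM Tris-HCl pH 7.5, 50 mM KCl, 5 mM MgCl2, 0.1 mM EDTA, 15 μg/mL BSA, 25 °C, 20 min. Compound at 0.1, 1, 10 and 100 μM. Stopped with 0.5% SDS and formamide dye, then run on 20% denaturing PAGE with phosphorimaging.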

[6] = test system: MCF7; test: Antiproliferative activity against human MCF7 cells assessed as growth inhibition; type: functional; summary of the method: as §1
[7] = test system: HOP-62; test: Antiproliferative activity against human HOP62 cells assessed as growth inhibition; type: functional; summary of the method: as §1
[8] = test system: SN12C; test: Antiproliferative activity against human SN12C cells assessed as growth inhibition; type: functional; summary of the method: as §1
[9] = test system: UACC-62; test: Antiproliferative activity against human UACC62 cells assessed as growth inhibition; type: functional; summary of the method: as §1
[10] = test system: OVCAR-3; test: Antiproliferative activity against human OVCAR3 cells assessed as growth inhibition; type: functional; summary of the method: as §1
[11] = biological target: T2, Tyrosyl-DNA phosphodiesterase 2 (Homo sapiens, UniProt O95551); test: Inhibition of recombinant human TDP2 using 3'-labeled alpha-[32P]-cordycepin as substrate after 15 mins
T2 sequence (O95551 whole entry): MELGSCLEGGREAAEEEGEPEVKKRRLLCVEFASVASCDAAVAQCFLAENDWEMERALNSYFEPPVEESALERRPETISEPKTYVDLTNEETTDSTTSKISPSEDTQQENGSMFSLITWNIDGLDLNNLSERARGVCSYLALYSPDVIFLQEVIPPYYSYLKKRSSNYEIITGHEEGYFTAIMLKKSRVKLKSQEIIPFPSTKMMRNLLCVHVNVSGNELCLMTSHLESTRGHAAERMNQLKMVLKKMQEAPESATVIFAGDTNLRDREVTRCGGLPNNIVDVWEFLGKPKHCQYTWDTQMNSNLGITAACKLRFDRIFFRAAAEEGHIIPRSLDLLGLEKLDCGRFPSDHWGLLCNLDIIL

[12] = test system: HCT-116; test: Antiproliferative activity against human HCT116 cells assessed as growth inhibition; type: functional; summary of the method: as §1
[13] = Toxicity in zebrafish embryo assessed as survival at 0.01 uM preincubated for 1 hr measured after 72 hrs (reference value: 82.5 +/- 8.4%); design: species or system Danio rerio; settings: zebrafish embryos
[14] = Toxicity in zebrafish embryo assessed as survival at 0.1 uM preincubated for 1 hr measured after 24 hrs (reference value: 86.2 +/- 8.5%); design: species or system Danio rerio; settings: zebrafish embryos
[15] = Toxicity in zebrafish embryo assessed as survival at 0.1 uM preincubated for 1 hr measured after 96 hrs (reference value: 82.5 +/- 8.4%); design: species or system Danio rerio; settings: zebrafish embryos
[16] = Toxicity in zebrafish embryo assessed as survival at 0.01 uM preincubated for 1 hr measured after 24 hrs (reference value: 86.2 +/- 8.5%); design: species or system Danio rerio; settings: zebrafish embryos
[17] = Toxicity in zebrafish embryo assessed as survival at 0.1 uM preincubated for 1 hr measured after 72 hrs (reference value: 82.5 +/- 8.4%); design: species or system Danio rerio; settings: zebrafish embryos
[18] = Toxicity in zebrafish embryo assessed as survival at 1 uM preincubated for 1 hr measured after 72 hrs (reference value: 82.5 +/- 8.4%); design: species or system Danio rerio; settings: zebrafish embryos
[19] = Toxicity in zebrafish embryo assessed as survival at 0.01 uM preincubated for 1 hr measured after 120 hrs (reference value: 82.5 +/- 8.4%); design: species or system Danio rerio; settings: zebrafish embryos
[20] = Toxicity in zebrafish embryo assessed as survival at 0.1 uM preincubated for 1 hr measured after 48 hrs (reference value: 84.4 +/- 8.5%); design: species or system Danio rerio; settings: zebrafish embryos
[21] = Toxicity in zebrafish embryo assessed as survival at 1 uM preincubated for 1 hr measured after 120 hrs (reference value: 82.5 +/- 8.4%); design: species or system Danio rerio; settings: zebrafish embryos
[22] = Toxicity in zebrafish embryo assessed as survival at 0.01 uM preincubated for 1 hr measured after 48 hrs (reference value: 84.4 +/- 8.5%); design: species or system Danio rerio; settings: zebrafish embryos
[23] = test system: Danio rerio; test: Toxicity in zebrafish embryo assessed as increase in yolk sac edema at 0.1 uM preincubated for 1 hr measured after 24 to 120 hrs; settings: in vivo
Summary of the method: (§2)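 Wild-type AB zebrafish embryos, 4 clutch replicates of 40 embryos each, held at 28 °C through 120 hpf. Exposed in Petri dishes to 10, 1, 0.1 or 0.01 μM compound in filtered fish water with 0.1% DMSO. Water-only and DMSO controls included. Mortality, hatching and gross malformations observed.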

[24] = Toxicity in zebrafish embryo assessed as survival at 0.1 uM preincubated for 1 hr measured after 120 hrs (reference value: 82.5 +/- 8.4%); design: species or system Danio rerio; settings: zebrafish embryos
[25] = Toxicity in zebrafish embryo assessed as survival at 10 uM preincubated for 1 hr measured after 24 to 120 hrs (reference value: 82.5 to 86.2%); design: species or system Danio rerio; settings: zebrafish embryos
[26] = Toxicity in zebrafish embryo assessed as survival at 1 uM preincubated for 1 hr measured after 24 hrs (reference value: 86.2 +/- 8.5%); design: species or system Danio rerio; settings: zebrafish embryos
[27] = Toxicity in zebrafish embryo assessed as survival at 1 uM preincubated for 1 hr measured after 96 hrs (reference value: 82.5 +/- 8.4%); design: species or system Danio rerio; settings: zebrafish embryos
[28] = Toxicity in zebrafish embryo assessed as survival at 1 uM preincubated for 1 hr measured after 48 hrs (reference value: 84.4 +/- 8.5%); design: species or system Danio rerio; settings: zebrafish embryos
[29] = organism: Danio rerio; test: Toxicity in zebrafish embryo assessed as hatching rate at 0.1 uM preincubated for 1 hr measured after 24 to 120 hrs; settings: in vivo; summary of the method: as §2
[30] = Toxicity in zebrafish embryo assessed as survival at 0.01 uM preincubated for 1 hr measured after 96 hrs (reference value: 82.5 +/- 8.4%); design: species or system Danio rerio; settings: zebrafish embryos
[31] = organism: Danio rerio; test: Toxicity in zebrafish embryo assessed as increase in bent tail at 0.1 uM preincubated for 1 hr measured after 24 to 120 hrs; settings: in vivo; summary of the method: as §2

SMILES	Activity [1]	Activity [2]	GI50 [3] [nM]	GI50 [4] [nM]	Top1-mediated DNA cleavage activity (active/not active) [5]	GI50 [6] [nM]	GI50 [7] [nM]	GI50 [9] [nM]	GI50 [10] [nM]	GI50 [12] [nM]	other results
COc1cc2c3c(n(CCCNCCO)c(=O)c2cc1OC)-c1cc2c(cc1C3=O)OCO2 [LMP-744]	Non-Toxic	Active									
CCNCCCn1c2c(c3ccc(Cl)cc3c1=O)C(=O)c1cc(OC)cnc1-2			208	506	Active	< 10	122	532	2130	203	GI50 [8]: 675 nM; IC50 [11]: > 111000 nM
CC[C@@]1(O)C(=O)OCc2c1cc1n(c2=O)Cc2cc3ccccc3nc2-1 [CAMPTOTHECIN]	Non-Toxic	Active				13					
COc1cnc2c(c1)C(=O)c1c-2n(CCCn2ccnc2)c(=O)c2cc(Cl)ccc12			43	38	Active	< 10	20	28	120	14	survival at 72 h, 0.01 µM [13]: 63.1%; survival at 24 h, 0.1 µM [14]: 55.6%; survival at 96 h, 0.1 µM [15]: 50.6%; survival at 24 h, 0.01 µM [16]: 67.5%; survival at 72 h, 0.1 µM [17]: 51.9%; survival at 72 h, 1 µM [18]: 1.2%; survival at 120 h, 0.01 µM [19]: 61.9%; survival at 48 h, 0.1 µM [20]: 54.4%; survival at 120 h, 1 µM [21]: 1.2%; survival at 48 h, 0.01 µM [22]: 65.6%; Activity [23]: Non-Toxic; survival at 120 h, 0.1 µM [24]: 50.6%; survival at 10 µM [25]: 0%; survival at 24 h, 1 µM [26]: 10.6%; survival at 96 h, 1 µM [27]: 1.2%; survival at 48 h, 1 µM [28]: 1.2%; Activity [29]: Non-Toxic; survival at 96 h, 0.01 µM [30]: 61.8%; Activity [31]: Non-Toxic
COc1cnc2c(c1)C(=O)c1c-2n(CCCN2CCC(O)CC2)c(=O)c2cc(Cl)ccc12	Non-Toxic	Active	270	430	Active	42	94	190	1420	98	
